From ChEMBL document CHEMBL1828552, “Synthesis and studies of novel 2-(4-cyano-3-trifluoromethylphenyl amino)-4-(quinoline-4-yloxy)-6-(piperazinyl/piperidinyl)-s-triazines as potential antimicrobial, antimycobacterial and anticancer agents” (2011)
Values after ≈ are worked out from the molar mass of the structure shown.

What follows are molecules tested on DU-145 (assay: Cytotoxicity against […] human DU145 cells after 48 hrs by SRB assay). Details: DU-145, 48 h.
Format: functional
Method in brief: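 SRB assay in DU-145 cells grown in RPMI 1640 with 10% FBS and 2 mM L-glutamine. Cells were plated and held 24 h before addition of four 10-fold concentrations. After 48 h, cells were TCA-fixed, stained with 0.4% SRB and read at 540 nm. GI50, TGI and LC50 were derived against time-zero and control wells; each value is the mean of three experiments.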
With `N#Cc1ccc(Nc2nc(Oc3ccnc4ccccc34)nc(N3CCN(Cc4ccccc4)CC3)n2)cc1C(F)(F)F` the GI50 was > 100 µM, the LC50 (concentration giving 50% net cell kill relative to time zero) was > 100 µM and the TGI was > 100 µM.

What follows are molecules tested on Pseudomonas aeruginosa (assay: Antibacterial activity against 10^5 CFU/mL Pseudomonas aeruginosa MTCC 741 after 24 hrs by disc diffusion technique). Details: not given.
Format: functional
Method in brief: (§1)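 Disc diffusion on Mueller–Hinton agar poured 5 mm deep. The surface was swabbed with a 10⁵ CFU/mL […] suspension. Filter-paper discs 6.25 mm in diameter were soaked in compound in DMSO and placed on the agar. Plates were incubated 24 h at 37 ± 1 °C, and the inhibition zone was measured in mm. A DMSO disc served as blank.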
In the case of `N#Cc1ccc(Nc2nc(Oc3ccnc4ccccc34)nc(N3CCN(Cc4ccccc4)CC3)n2)cc1C(F)(F)F`, the “inhibition zone (IZ)” value is reported as 15 mm.

These molecules were tested on Klebsiella pneumoniae (assay: Antibacterial activity against 10^5 CFU/mL Klebsiella pneumoniae MTCC 109 after 24 hrs by disc diffusion technique). Details: not given.
Format: functional
Method in brief: as §1
`N#Cc1ccc(Nc2nc(Oc3ccnc4ccccc34)nc(N3CCN(Cc4ccccc4)CC3)n2)cc1C(F)(F)F` was tested, and the “inhibition zone (IZ)” value was <10 mm.

The molecules below were run on Salmonella typhi (assay: Antibacterial activity against 10^5 CFU/mL Salmonella typhi MTCC 733 after 24 hrs by disc diffusion technique). Details: not given.
Format: functional, Salmonella enterica subsp. enterica serovar Typhi
Method in brief: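 Disc diffusion. Mueller-Hinton agar autoclaved 120 °C 30 min, poured 5 mm deep. Surface swabbed with 10⁵ CFU/mL suspension […]. 6.25 mm filter-paper discs soaked in compound in DMSO; DMSO-only disc as blank. Incubated 37 ± 1 °C, 24 h for bacteria or 48 h for fungi. Ciprofloxacin and ketoconazole discs as reference drugs. Inhibition zone measured in mm.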
With `N#Cc1ccc(Nc2nc(Oc3ccnc4ccccc34)nc(N3CCN(Cc4ccccc4)CC3)n2)cc1C(F)(F)F` the “inhibition zone (IZ)” value was 14 mm.

The molecules below were run on Staphylococcus aureus (assay: Antibacterial activity against 10^5 CFU/mL Staphylococcus aureus MTCC 96 after 24 hrs by disc diffusion technique). Details: not given.
Format: functional
Method in brief: as §1
With `N#Cc1ccc(Nc2nc(Oc3ccnc4ccccc34)nc(N3CCN(Cc4ccccc4)CC3)n2)cc1C(F)(F)F` the “inhibition zone (IZ)” value was 22 mm.

These molecules were tested on Candida albicans (assay: Antifungal activity against 10^5 CFU/mL Candida albicans MTCC 183 after 48 hrs by disc diffusion technique). Details: not given.
Format: functional
With `N#Cc1ccc(Nc2nc(Oc3ccnc4ccccc34)nc(N3CCN(Cc4ccccc4)CC3)n2)cc1C(F)(F)F` the “inhibition zone (IZ)” value was <10 mm.

The molecules below were run on Escherichia coli (assay: Antibacterial activity against 10^5 CFU/mL Escherichia coli MTCC 739 after 24 hrs by agar streak dilution method). Details: MTCC 739, 24 h.
Format: functional
Method in brief: (§2)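 Agar streak dilution. Stock 100 µg/mL in DMSO; graded amounts were mixed into molten nutrient agar and poured at 4–5 mm depth. Plates carried serial dilutions over […]. About 10⁵ CFU/mL of each bacterium was applied, and plates were incubated at 37 ± 1 °C for 24 h. MIC was read from the dilution series.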
With `N#Cc1ccc(Nc2nc(Oc3ccnc4ccccc34)nc(N3CCN(Cc4ccccc4)CC3)n2)cc1C(F)(F)F` the MIC was 100 µg/mL (≈ 172 µM).

Each molecule was assayed on Bacillus cereus (assay: Antibacterial activity against 10^5 CFU/mL Bacillus cereus MTCC 619 after 24 hrs by disc diffusion technique). Details: not given.
Format: functional
Method in brief: as §1
`N#Cc1ccc(Nc2nc(Oc3ccnc4ccccc34)nc(N3CCN(Cc4ccccc4)CC3)n2)cc1C(F)(F)F` was tested, and the “inhibition zone (IZ)” value was 22 mm.

What follows are molecules tested on Candida albicans (assay: Antifungal activity against 10^5 CFU/mL Candida albicans MTCC 183 after 48 hrs by agar streak dilution method). Details: MTCC 183, 48 h.
Format: functional
Method in brief: (§3)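 Agar streak dilution for fungi. Stock 100 µg/mL in DMSO; graded amounts were mixed into molten Sabouraud dextrose agar and poured at 4–5 mm depth. Serial dilutions ran over […]. About 10⁵ CFU/mL inoculum was applied, with incubation at 37 ± 1 °C for 48 h. MIC was read from the dilution series.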
Work on `N#Cc1ccc(Nc2nc(Oc3ccnc4ccccc34)nc(N3CCN(Cc4ccccc4)CC3)n2)cc1C(F)(F)F` yielded an MIC of 100 µg/mL (≈ 172 µM).

What follows are molecules tested on Escherichia coli (assay: Antibacterial activity against 10^5 CFU/mL Escherichia coli MTCC 739 after 24 hrs by disc diffusion technique). Details: not given.
Format: functional
Method in brief: as §1
With `N#Cc1ccc(Nc2nc(Oc3ccnc4ccccc34)nc(N3CCN(Cc4ccccc4)CC3)n2)cc1C(F)(F)F` the “inhibition zone (IZ)” value was 14 mm.

Each molecule was assayed on Bacillus cereus (assay: Antibacterial activity against 10^5 CFU/mL Bacillus cereus MTCC 619 after 24 hrs by agar streak dilution method). Details: MTCC 619, 24 h.
Format: functional
Method in brief: as §2
`N#Cc1ccc(Nc2nc(Oc3ccnc4ccccc34)nc(N3CCN(Cc4ccccc4)CC3)n2)cc1C(F)(F)F` gave an MIC of 100 µg/mL (≈ 172 µM).

The molecules below were run on Shigella flexneri (assay: Antibacterial activity against 10^5 CFU/mL Shigella flexneri MTCC 1457 after 24 hrs by disc diffusion technique). Details: not given.
Format: functional
Method in brief: as §1
In the case of `N#Cc1ccc(Nc2nc(Oc3ccnc4ccccc34)nc(N3CCN(Cc4ccccc4)CC3)n2)cc1C(F)(F)F`, the “inhibition zone (IZ)” value is reported as 11 mm.

These molecules were tested on Pseudomonas aeruginosa (assay: Antibacterial activity against 10^5 CFU/mL Pseudomonas aeruginosa MTCC 741 after 24 hrs by agar streak dilution method). Details: MTCC 741, 24 h.
Format: functional
Method in brief: as §2
`N#Cc1ccc(Nc2nc(Oc3ccnc4ccccc34)nc(N3CCN(Cc4ccccc4)CC3)n2)cc1C(F)(F)F` showed an MIC of 100 µg/mL (≈ 172 µM).

The molecules below were run on Proteus vulgaris (assay: Antibacterial activity against 10^5 CFU/mL Proteus vulgaris MTCC 1771 after 24 hrs by agar streak dilution method). Details: MTCC 1771, 24 h.
Format: functional
Method in brief: as §2
In the case of `N#Cc1ccc(Nc2nc(Oc3ccnc4ccccc34)nc(N3CCN(Cc4ccccc4)CC3)n2)cc1C(F)(F)F`, the MIC is reported as 100 µg/mL (≈ 172 µM).

The molecules below were run on Aspergillus niger (assay: Antifungal activity against 10^5 CFU/mL Aspergillus niger MTCC 282 after 48 hrs by disc diffusion technique). Details: not given.
Format: functional
With `N#Cc1ccc(Nc2nc(Oc3ccnc4ccccc34)nc(N3CCN(Cc4ccccc4)CC3)n2)cc1C(F)(F)F` the “inhibition zone (IZ)” value was <10 mm.

What follows are molecules tested on Aspergillus fumigatus (assay: Antifungal activity against 10^5 CFU/mL Aspergillus fumigatus MTCC 343 after 48 hrs by disc diffusion technique). Details: not given.
Format: functional
In the case of `N#Cc1ccc(Nc2nc(Oc3ccnc4ccccc34)nc(N3CCN(Cc4ccccc4)CC3)n2)cc1C(F)(F)F`, the “inhibition zone (IZ)” value is reported as <10 mm.

What follows are molecules tested on Aspergillus clavatus (assay: Antifungal activity against 10^5 CFU/mL Aspergillus clavatus MTCC 1323 after 48 hrs by agar streak dilution method). Details: MTCC 1323, 48 h.
Format: functional
Method in brief: as §3
For `N#Cc1ccc(Nc2nc(Oc3ccnc4ccccc34)nc(N3CCN(Cc4ccccc4)CC3)n2)cc1C(F)(F)F`, the MIC was 100 µg/mL (≈ 172 µM).

What follows are molecules tested on Proteus vulgaris (assay: Antibacterial activity against 10^5 CFU/mL Proteus vulgaris MTCC 1771 after 24 hrs by disc diffusion technique). Details: not given.
Format: functional
Method in brief: as §1
In the case of `N#Cc1ccc(Nc2nc(Oc3ccnc4ccccc34)nc(N3CCN(Cc4ccccc4)CC3)n2)cc1C(F)(F)F`, the “inhibition zone (IZ)” value is reported as 16 mm.

Each molecule was assayed on Aspergillus clavatus (assay: Antifungal activity against 10^5 CFU/mL Aspergillus clavatus MTCC 1323 after 48 hrs by disc diffusion technique). Details: not given.
Format: functional
In the case of `N#Cc1ccc(Nc2nc(Oc3ccnc4ccccc34)nc(N3CCN(Cc4ccccc4)CC3)n2)cc1C(F)(F)F`, the “inhibition zone (IZ)” value is reported as 12 mm.

What follows are molecules tested on Shigella flexneri (assay: Antibacterial activity against 10^5 CFU/mL Shigella flexneri MTCC 1457 after 24 hrs by agar streak dilution method). Details: MTCC 1457, 24 h.
Format: functional
Method in brief: as §2
With `N#Cc1ccc(Nc2nc(Oc3ccnc4ccccc34)nc(N3CCN(Cc4ccccc4)CC3)n2)cc1C(F)(F)F` the MIC was 100 µg/mL (≈ 172 µM).

What follows are molecules tested on Klebsiella pneumoniae (assay: Antibacterial activity against 10^5 CFU/mL Klebsiella pneumoniae MTCC 109 after 24 hrs by agar streak dilution method). Details: MTCC 109, 24 h.
Format: functional
Method in brief: as §2
For `N#Cc1ccc(Nc2nc(Oc3ccnc4ccccc34)nc(N3CCN(Cc4ccccc4)CC3)n2)cc1C(F)(F)F`, the MIC was 100 µg/mL (≈ 172 µM).

What follows are molecules tested on Aspergillus niger (assay: Antifungal activity against 10^5 CFU/mL Aspergillus niger MTCC 282 after 48 hrs by agar streak dilution method). Details: MTCC 282, 48 h.
Format: functional
Method in brief: as §3
For `N#Cc1ccc(Nc2nc(Oc3ccnc4ccccc34)nc(N3CCN(Cc4ccccc4)CC3)n2)cc1C(F)(F)F`, the MIC was 100 µg/mL (≈ 172 µM).

Each molecule was assayed on Staphylococcus aureus (assay: Antibacterial activity against 10^5 CFU/mL Staphylococcus aureus MTCC 96 after 24 hrs by agar streak dilution method). Details: MTCC 96, 24 h.
Format: functional
Method in brief: as §2
In the case of `N#Cc1ccc(Nc2nc(Oc3ccnc4ccccc34)nc(N3CCN(Cc4ccccc4)CC3)n2)cc1C(F)(F)F`, the MIC is reported as 100 µg/mL (≈ 172 µM).

Each molecule was assayed on Aspergillus fumigatus (assay: Antifungal activity against 10^5 CFU/mL Aspergillus fumigatus MTCC 343 after 48 hrs by agar streak dilution method). Details: MTCC 343, 48 h.
Format: functional
Method in brief: as §3
`N#Cc1ccc(Nc2nc(Oc3ccnc4ccccc34)nc(N3CCN(Cc4ccccc4)CC3)n2)cc1C(F)(F)F` gave an MIC of 100 µg/mL (≈ 172 µM).

These molecules were tested on Salmonella typhi (assay: Antibacterial activity against 10^5 CFU/mL Salmonella typhi MTCC 733 after 24 hrs by agar streak dilution method). Details: Salmonella enterica, MTCC 733, 24 h.
Format: functional, Salmonella enterica subsp. enterica serovar Typhi
`N#Cc1ccc(Nc2nc(Oc3ccnc4ccccc34)nc(N3CCN(Cc4ccccc4)CC3)n2)cc1C(F)(F)F` gave an MIC of 100 µg/mL (≈ 172 µM).
